Hck Nef HTS: inhibitors of Nef-activated human Hck kinase, primary screen, biochemical, Z-Lyte FRET, 384-well, Hck-YEEI; hit rate 0.68% among 220,000; Recombinant Hck-YEEI plus Nef, Z-Lyte FRET kinase assay; Tyrosine-protein kinase HCK (Homo sapiens), P08631; inhibition, % at 20 µM;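 active means Hck-Nef kinase inhibition above about 50%, limit read from the data; inactive means inhibition below that limit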
Rad51 HR inh: human RAD51 strand exchange inhibitors, primary screen, biochemical, fluorescence; DNA repair protein RAD51 homolog 1 (Homo sapiens), Q06609; hRad51 DNA strand exchange, fluorescence dequenching; inhibition, % at 10 µM; hit rate 0.085% among 200,000;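 active means inhibition above 40% at the single screening dose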
Target sequence (Q06609 whole entry, looked up): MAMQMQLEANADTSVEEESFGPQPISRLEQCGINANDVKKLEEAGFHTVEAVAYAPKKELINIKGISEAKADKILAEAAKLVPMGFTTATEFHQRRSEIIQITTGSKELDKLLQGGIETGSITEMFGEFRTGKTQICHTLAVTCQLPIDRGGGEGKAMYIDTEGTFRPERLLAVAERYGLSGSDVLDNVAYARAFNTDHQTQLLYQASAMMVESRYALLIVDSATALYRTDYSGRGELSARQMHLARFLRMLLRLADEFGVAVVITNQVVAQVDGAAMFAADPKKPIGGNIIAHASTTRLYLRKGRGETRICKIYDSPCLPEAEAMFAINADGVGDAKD
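Test system – preformed human Rad51 ssDNA filaments · Reagent – Donor/quencher-labelled 47-bp dsDNA substrate · Incubation – 37 °C 15-min filament assembly, 30-min compound preincubation, 15-min exchange · Signal – FRET fluorescence dequenching, excitation 485 nm, emission 520 nm · Read-out – percent inhibition from fluorescence, normalised to plate control and blank means · Benchmarks – plate control and blank wells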
PKD1 inh: inhibitors of human PKD1 kinase, biochemical, fluorescence polarization | PKD1 kinase fluorescence polarization assay | inhibition, % (test concentration not listed) | hit rate 0.056% among 200,000 | AID 797, 2007; in the data active means inhibition above about 50%
PERK inhibitor: block of dimerizer-induced PERK translation repression, primary screen, PERK inhibitor project, CHO PERK-DD cells, SEAP luminescence, HTS; Eukaryotic translation initiation factor 2-alpha kinase 3 (Homo sapiens), Q9NZJ5; CHO PERK-DD fusion, SEAP luminescence translation reporter; inhibition, % at 5.6 µM; hit rate 0.17% among 220,000;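 active means inhibition above the mean inhibition of all tested compounds plus 3 SD, set separately per screening campaign, cut at about 2.9% in these data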;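 further: PERK kinase domain activated by AP20187 dimerizer at 100 nM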
H9c2 TAG inh: inhibitors of triacylglycerol accumulation, primary screen, cell-based, uHTS, fluorescence, H9c2. H9c2 cells, Nile Red lipid (TAG) fluorescence; cells loaded with 200 µM oleic acid. inhibition, % at 12.5 µM. hit rate 0.66% among 230,000. AID 651582, 2012;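 active means pattern-corrected inhibition of lipid staining of at least 50% with the nuclear-stain viability signal not falling by more than 50%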
MDM2 E3 inh: MDM2-luciferase reporter signal enhancers, primary screen, MDM2 E3 ligase inhibitor project, cell-based, luminescence, 1536-well | E3 ubiquitin-protein ligase Mdm2 (Homo sapiens), Q00987 | cell-based MDM2 ubiquitination luciferase reporter, 2 h; 0 = plate control, 100 = twice control, blank-subtracted | signal enhancement, % at 5 µM | hit rate 0.11% among 210,000 | AID 1230, 2008;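 active means signal enhancement of 30% or more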;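 further: luminescence tracks abundance of the self-degrading MDM2-luciferase fusion protein; higher signal means inhibition of MDM2 E3 ligase activity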
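Assay system: stable mammalian line carrying autodegrading MDM2–luciferase fusion reporter; Input: 2000 cells in each well; Compound dosing: single-point 5 µM; Schedule: 2 h compound exposure at 37 °C; Signal: SteadyLite luciferase luminescence after 15 min room-temperature reagent incubation; Evaluation: % luminescence enhancement versus blank-corrected plate control mean; Benchmarks: plate controls and plate blanks.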
Hck-Nef confirm: retest of Hck:Nef kinase inhibitor hits, confirmation, biochemical, Z-Lyte FRET, 384-well, p-Tyr peptide counterscreen. shares compounds with Hck Nef HTS. Recombinant Hck-YEEI:Nef, Z-Lyte FRET kinase assay. calls only at 10 µM. hit rate 28% among 1,300. AID 463188, 2010;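 active means average inhibition of at least 50%, with Z-scores no higher than 3 in both the phospho-tyrosine peptide and fluorescence counterscreens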
Hits are given with their value; - = inactive; . = no result given; + = active, no number. Only some compounds are listed: those with a hit (about 1.3% of all), similar ones and a draw of the others.

SMILES | Hck Nef HTS | Rad51 HR inh | PKD1 inh | PERK inhibitor | H9c2 TAG inh | MDM2 E3 inh | Hck-Nef confirm
CC(Sc1ccccc1)C(=O)NCC(c1ccco1)N1CCCCC1 (stereo unspecified) | . | . | . | . | - | . | .
O=C(Nc1ccccc1)c1ccc(Br)o1 | - | - | - | - | . | . | .
Cn1nc(C(F)(F)F)c(-c2ccccc2)c1NC(=O)CCC(=O)O | - | - | . | 3.5 | - | - | .
COc1ccccc1N=c1oc2cc(O)ccc2cc1C(=O)NCC1CCCO1 (stereo unspecified) | 72.0 | - | - | - | - | - | .
O=[N+]([O-])c1ccc(/C=N/Nc2nc(N3CCCCC3)nc(N3CCCCC3)n2)cc1 | - | - | - | - | - | - | .
COc1ccc(NC(=O)c2cc3c(=O)n(C)c4ccccc4c3n2C)cc1OC | - | - | - | - | - | - | .
Cc1ccc(-c2cc(C(F)F)n3ncc(C(=O)NCc4ccco4)c3n2)cc1 | 58.1 | - | - | - | - | - | -
Cc1ccsc1C1Nc2ccc3ncccc3c2C2=C1C(=O)CCC2 (stereo unspecified) | - | - | - | - | . | 34.0 | .
C=CCNc1nc(NCc2ccc(N(C)C)cc2)c2sc(-c3ccccc3)cc2n1 | . | . | . | . | - | . | .
CCOc1cc(/C=C2\N=C(SCC)SC2=O)cc([N+](=O)[O-])c1OC(C)=O | 95 | - | - | - | - | - | +
CCOC(=O)c1nc(Nc2ccc(Nc3ccccc3)cc2)c2ccccc2n1 | 94 | - | - | - | - | - | -
O=C1N/C(=N\N=C\c2ccc3ncccc3c2)SC1Cc1ccc(SC(F)F)cc1 (stereo unspecified) | 85 | - | - | - | . | - | +
COC(=O)CCC(=O)OC1(C)C(=O)C=C2C=C(C3CC3)OC=C2C1=O (stereo unspecified) | . | - | . | . | . | . | .
O=C(Nc1ccc(-n2nncc2-c2ccco2)cc1)c1cccc(F)c1 | - | . | - | - | . | - | .
Cc1cc(C(=O)CCl)c(C)n1CCc1ccc(F)cc1 | - | - | - | - | - | - | .
COC(Cn1cc(C)c(=O)[nH]c1=O)OC | - | - | - | - | - | 42.1 | .
CCC(=O)Oc1ccc2c(C)cc(=O)oc2c1C | 53.6 | . | - | - | - | - | -
Cc1cc(/C=C2\SC(=Nc3ccccc3)NC2=O)c(C)n1-c1ccc(S(N)(=O)=O)cc1 | 58.8 | - | - | - | - | - | -
FC(F)(F)c1cnc(Sc2ncn[nH]2)c(Cl)c1 | - | - | - | - | - | - | .
Cc1ccc(NC(=O)COC(=O)/C=C/c2ccc(Br)o2)cc1S(=O)(=O)N(C)C | 53.1 | - | - | - | - | - | -
COc1ccc(NC(=O)c2cc(S(=O)(=O)N3CCCCC3)c[nH]2)cc1Cl | . | . | . | . | - | . | .
CCOC(=O)/C(C#N)=C1\SS/C(=C(/C#N)C(=O)OCC)S1 | - | - | . | - | . | . | .
CC(=O)Nc1c(S(=O)(=O)c2ccccc2)c2nc3ccccc3nc2n1Cc1ccccc1 | - | - | - | - | . | - | .
CCOc1cc(/C=C2\SC(=S)N(C(C(=O)O)c3ccccc3)C2=O)ccc1O (stereo unspecified) | 62.7 | - | . | - | - | - | -
COC(=O)C1=C(C)NC2=C(C(=O)c3ccccc32)C1c1cccc(OC)c1 (stereo unspecified) | - | . | . | - | - | - | .
SMILES | Hck Nef HTS | Rad51 HR inh | PKD1 inh | PERK inhibitor | H9c2 TAG inh | MDM2 E3 inh | Hck-Nef confirm
CCc1cc(=O)n2c([nH]c3ccccc32)c1C#N | - | - | - | - | - | - | .
COc1ccc(C=C2C(=O)c3ccccc3C2=O)cc1O | 104.5 | - | - | - | - | - | -
Cc1cc(C)c2c(c1)/C(=c1/sc3n(c1=O)CN(c1ccccc1)CN=3)C(=O)N2 | 54.1 | - | . | - | - | - | -
Cc1cccc(Cc2nnc(CCC(=O)N(C)Cc3ccncc3C)o2)c1 | 84.1 | - | - | - | - | - | -
COc1ccc(-n2cccc2/C=C2\C(=N)N3N=C(c4ccco4)SC3=NC2=O)cc1 | 93 | - | - | - | . | - | +
Cc1sc(-n2c(C)cc(/C=C3\SC(=S)NC3=O)c2C)c(C#N)c1C | 71 | - | - | - | . | - | -
O=C(NCCN1CCOCC1)c1cc2c(=O)n3ccccc3nc2n1Cc1ccccc1 | 52.3 | - | - | - | - | - | -
Cn1nc(Oc2ncc(C(F)(F)F)cc2Cl)cc1C(F)(F)F | 54.3 | - | - | - | - | - | -
Cc1nc2cc(N3CCCCC3)c(NC(=O)c3ccncc3)cc2c(=O)n1Cc1ccc(Cl)cc1 | 67.4 | . | - | - | . | - | -
COc1ccccc1Cn1c(=S)[nH]c2cc(C(=O)NCCN3CCOCC3)ccc2c1=O | - | - | - | - | . | - | .
COc1ccc(NC(=O)c2cc3c(=O)n(C)c4ccccc4c3n2C)cc1Cl | 61 | - | . | - | - | - | -
O=C(Nc1c2c(nn1-c1ccccc1)CS(=O)C2)c1ccc(Br)o1 (stereo unspecified) | . | . | . | . | - | . | .
O=C(C1=NN[C@@H]2C(=O)N(c3cccc(C(F)(F)F)c3)C(=O)[C@H]12)c1cnccn1 | 52.0 | - | . | - | - | - | -
NC(=S)N/N=C/c1coc2ccc(Br)cc2c1=O | 73.3 | - | . | - | - | - | +
CCc1nnc(NC(=O)CSc2nnc(-c3ccccc3NC(=O)c3ccccc3)o2)s1 | - | - | - | - | . | - | .
COc1ccc(-c2noc(CSc3nc(-c4ccccc4)cc(=O)[nH]3)n2)cc1OC | 54 | - | - | - | - | - | -
Cc1ccc2nc3c(cc(C(=O)NC4CCCC4)c(=N)n3CCCn3ccnc3)c(=O)n2c1 | 109.8 | - | - | - | . | - | .
O=C1c2cccc3cc([N+](=O)[O-])cc(c23)C(=O)N1/N=C/c1ccc(O)cc1O | 55.2 | - | . | - | - | - | +
Cc1ccc(-c2nn(-c3ccccc3)cc2/C=N/NC(=O)c2ccncc2)o1 | - | - | - | - | - | - | .
Cc1cc(C)c2sc(N(CCCN(C)C)C(=O)c3ccc(S(=O)(=O)N4CCc5ccccc5C4)cc3)nc2c1 | . | . | . | . | 54.4 | . | .
